# Results from ChEMBL document CHEMBL4350961, “Discovery of Pyrrolo[3,2- d]pyrimidin-4-one Derivatives as a New Class of Potent and Cell-Active Inhibitors of P300/CBP-Associated Factor Bromodomain” (J Med Chem, 2019).
# Calls of active or inactive are those of the source. The calls are words filed in the database; no cut-off is given here.
# Key:
# Homo sapiens [1] = species: Homo sapiens; assay: Inhibition of human activated Tec F514V mutant (174 to end residues) using EFPIYDFLPAKKK as substrate measured after 40 mins in presence of [gamma33P]ATP by scintillation counting method
# [2] = target: cGMP-dependent protein kinase 1 (Homo sapiens) (UniProt Q13976); assay: Inhibition of recombinant full-length human PKG1beta at 10 uM using RRRLSFAEPG as substrate measured after 40 mins in presence of [gamma33P]ATP by scintillation counting method
# [3] = tested on: Discoidin domain-containing receptor 2 (Homo sapiens), Q16832 [UNDEFINED MUTATION]; assay: Inhibition of recombinant human DDR2 S642A mutant (467 to end residues) at 10 uM using KKSRGDYMTMQIG as substrate measured after 40 mins in presence of [gamma33P]ATP by scintillation counting method
# Discoidin domain-containing receptor 2 (Homo sapiens), Q16832 [UNDEFINED MUTATION], sequence (Q16832 whole entry, looked up, stated change not applied, the tested form may be a part): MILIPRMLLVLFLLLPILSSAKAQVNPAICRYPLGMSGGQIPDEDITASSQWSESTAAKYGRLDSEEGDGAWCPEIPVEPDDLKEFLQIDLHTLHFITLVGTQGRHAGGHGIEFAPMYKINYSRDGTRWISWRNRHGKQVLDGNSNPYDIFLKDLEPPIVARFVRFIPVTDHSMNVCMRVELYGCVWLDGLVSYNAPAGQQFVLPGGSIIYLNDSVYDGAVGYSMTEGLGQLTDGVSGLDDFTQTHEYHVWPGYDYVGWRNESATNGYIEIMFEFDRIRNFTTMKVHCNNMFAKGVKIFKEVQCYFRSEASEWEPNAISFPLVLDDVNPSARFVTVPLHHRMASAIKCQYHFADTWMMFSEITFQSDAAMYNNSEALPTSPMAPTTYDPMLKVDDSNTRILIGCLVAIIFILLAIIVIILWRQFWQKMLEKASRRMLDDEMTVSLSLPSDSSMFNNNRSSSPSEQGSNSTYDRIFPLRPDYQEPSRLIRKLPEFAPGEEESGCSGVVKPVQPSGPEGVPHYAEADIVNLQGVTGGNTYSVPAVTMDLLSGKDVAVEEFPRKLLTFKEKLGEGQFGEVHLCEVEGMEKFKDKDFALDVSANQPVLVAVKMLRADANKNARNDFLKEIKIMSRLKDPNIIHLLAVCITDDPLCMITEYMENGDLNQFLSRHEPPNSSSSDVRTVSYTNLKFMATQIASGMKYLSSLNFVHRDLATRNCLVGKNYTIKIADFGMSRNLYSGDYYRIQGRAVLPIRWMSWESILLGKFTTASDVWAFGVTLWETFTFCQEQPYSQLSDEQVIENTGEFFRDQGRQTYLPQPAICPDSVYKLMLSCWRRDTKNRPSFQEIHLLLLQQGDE
# [4] = target: Fibroblast growth factor receptor 2 (Homo sapiens) (UniProt P21802); assay: Inhibition of recombinant human FGFR2 (456 to 770 residues) at 10 uM using poly(Glu, Tyr) 4:1 as substrate measured after 40 mins in presence of [gamma33P]ATP by scintillation counting method
# Fibroblast growth factor receptor 2 (Homo sapiens), sequence (P21802 22-821 limits assumed): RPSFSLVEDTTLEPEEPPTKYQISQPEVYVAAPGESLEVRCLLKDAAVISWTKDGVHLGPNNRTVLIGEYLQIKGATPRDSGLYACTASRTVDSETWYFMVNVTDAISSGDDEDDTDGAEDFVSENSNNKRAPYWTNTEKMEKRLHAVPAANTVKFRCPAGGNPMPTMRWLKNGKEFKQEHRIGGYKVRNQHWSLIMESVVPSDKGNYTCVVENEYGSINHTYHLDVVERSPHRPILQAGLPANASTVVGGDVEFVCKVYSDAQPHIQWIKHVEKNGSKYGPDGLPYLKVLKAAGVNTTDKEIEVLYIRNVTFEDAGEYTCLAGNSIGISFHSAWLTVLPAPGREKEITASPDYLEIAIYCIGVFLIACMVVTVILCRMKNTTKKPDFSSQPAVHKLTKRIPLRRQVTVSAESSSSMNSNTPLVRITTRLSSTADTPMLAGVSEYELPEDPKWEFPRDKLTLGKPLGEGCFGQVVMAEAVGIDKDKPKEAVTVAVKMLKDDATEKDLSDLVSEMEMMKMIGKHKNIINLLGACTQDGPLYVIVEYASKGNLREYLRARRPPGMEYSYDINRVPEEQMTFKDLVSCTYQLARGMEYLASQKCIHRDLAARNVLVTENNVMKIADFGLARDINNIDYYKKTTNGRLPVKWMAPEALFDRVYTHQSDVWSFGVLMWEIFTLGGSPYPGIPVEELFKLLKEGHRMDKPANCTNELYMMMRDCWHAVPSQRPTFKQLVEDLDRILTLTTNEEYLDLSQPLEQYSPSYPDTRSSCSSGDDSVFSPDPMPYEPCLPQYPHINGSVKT
# [5] = target: Tyrosine-protein kinase SYK (Homo sapiens) (UniProt P43405); assay: Inhibition of recombinant full-length human Syk at 10 uM using poly(Glu, Tyr) 4:1 as substrate measured after 120 mins in presence of [gamma33P]ATP by scintillation counting method
# [6] = target: SWI/SNF-related matrix-associated actin-dependent regulator of chromatin subfamily A member 2 (Homo sapiens) (UniProt P51531); assay: Binding affinity to human partial length SMARCA2 (S1377 to Q1486 residues) expressed in bacterial expression system at 1 uM by BROMOscan assay
# Method in brief: (§1)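 BROMOscan bromodomain cross-screen run by an outside service, compound at 1 µM against 32 recombinant bromodomains. Binding given as percent of control.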
# [7] = target: Protein kinase C alpha type (Homo sapiens) (UniProt P17252); assay: Inhibition of recombinant full-length human PKCalpha at 10 uM using histone H1 as substrate measured after 40 mins in presence of [gamma33P]ATP by scintillation counting method
# [8] = target: ATPase family AAA domain-containing protein 2 (Homo sapiens) (UniProt Q6PL18); assay: Binding affinity to human partial length ATAD2A (Q981 to R1108 residues) expressed in bacterial expression system at 1 uM by BROMOscan assay; method in brief: as §1
# [9] = target: Tyrosine-protein kinase JAK3 (Homo sapiens) (UniProt P52333); assay: Inhibition of recombinant human JAK3 (781 to end residues) at 10 uM using GGEEEEYFELVKKKK as substrate measured after 40 mins in presence of [gamma33P]ATP by scintillation counting method
# [10] = target: Serine/threonine-protein kinase tousled-like 1 (Homo sapiens) (UniProt Q9UKI8); assay: Inhibition of recombinant full-length human TLK1 at 10 uM using casein as substrate measured after 40 mins in presence of [gamma33P]ATP by scintillation counting method
# [11] = target: Serine/threonine-protein kinase Nek9 (Homo sapiens) (UniProt Q8TD19); assay: Inhibition of recombinant human NEK9 (1 to 324 residues) at 10 uM using myelin basic protein as substrate measured after 40 mins in presence of [gamma33P]ATP by scintillation counting method
# [12] = target: Mitogen-activated protein kinase 10 (Homo sapiens) (UniProt P53779); assay: Inhibition of recombinant full-length human JNK3 at 10 uM using peptide substrate measured after 40 mins in presence of [gamma33P]ATP by scintillation counting method
# [13] = target: Death-associated protein kinase 2 (Homo sapiens) (UniProt Q9UIK4); assay: Inhibition of recombinant full-length human DAPK2 at 10 uM using calmodulin as substrate measured after 40 mins in presence of [gamma33P]ATP by scintillation counting method
# Death-associated protein kinase 2 (Homo sapiens), sequence (Q9UIK4 whole entry, looked up): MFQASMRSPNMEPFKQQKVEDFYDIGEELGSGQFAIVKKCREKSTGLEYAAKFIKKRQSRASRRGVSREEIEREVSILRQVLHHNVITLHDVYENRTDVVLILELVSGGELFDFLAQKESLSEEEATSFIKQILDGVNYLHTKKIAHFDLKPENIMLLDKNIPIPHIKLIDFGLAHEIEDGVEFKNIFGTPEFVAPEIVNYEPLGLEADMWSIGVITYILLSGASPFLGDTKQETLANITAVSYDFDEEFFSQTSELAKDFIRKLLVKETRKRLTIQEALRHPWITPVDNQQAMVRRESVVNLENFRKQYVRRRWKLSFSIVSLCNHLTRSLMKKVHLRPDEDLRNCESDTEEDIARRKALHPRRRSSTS
# [14] = target: Casein kinase II subunit alpha (Homo sapiens) (UniProt P68400); assay: Inhibition of recombinant full length human CK2alpha1 at 10 uM using RRRDDDSDDD as substrate measured after 40 mins in presence of [gamma33P]ATP by scintillation counting method
# Mus musculus = species: Mus musculus; assay: Inhibition of recombinant full-length mouse PI3K p110alpha/p85alpha E545K mutant at 10 uM using phosphatidylinositol-4, 5-bisphosphate as substrate measured after 40 mins by HTRF assay
# [15] = target: Ephrin type-B receptor 3 (Homo sapiens) (UniProt P54753); assay: Inhibition of recombinant human EphB3 (599 to 920 residues) at 10 uM using poly (Glu, Tyr) 4:1 as substrate measured after 40 mins in presence of [gamma33P]ATP by scintillation counting method
# Ephrin type-B receptor 3 (Homo sapiens), sequence (P54753 whole entry, the tested form may be a part): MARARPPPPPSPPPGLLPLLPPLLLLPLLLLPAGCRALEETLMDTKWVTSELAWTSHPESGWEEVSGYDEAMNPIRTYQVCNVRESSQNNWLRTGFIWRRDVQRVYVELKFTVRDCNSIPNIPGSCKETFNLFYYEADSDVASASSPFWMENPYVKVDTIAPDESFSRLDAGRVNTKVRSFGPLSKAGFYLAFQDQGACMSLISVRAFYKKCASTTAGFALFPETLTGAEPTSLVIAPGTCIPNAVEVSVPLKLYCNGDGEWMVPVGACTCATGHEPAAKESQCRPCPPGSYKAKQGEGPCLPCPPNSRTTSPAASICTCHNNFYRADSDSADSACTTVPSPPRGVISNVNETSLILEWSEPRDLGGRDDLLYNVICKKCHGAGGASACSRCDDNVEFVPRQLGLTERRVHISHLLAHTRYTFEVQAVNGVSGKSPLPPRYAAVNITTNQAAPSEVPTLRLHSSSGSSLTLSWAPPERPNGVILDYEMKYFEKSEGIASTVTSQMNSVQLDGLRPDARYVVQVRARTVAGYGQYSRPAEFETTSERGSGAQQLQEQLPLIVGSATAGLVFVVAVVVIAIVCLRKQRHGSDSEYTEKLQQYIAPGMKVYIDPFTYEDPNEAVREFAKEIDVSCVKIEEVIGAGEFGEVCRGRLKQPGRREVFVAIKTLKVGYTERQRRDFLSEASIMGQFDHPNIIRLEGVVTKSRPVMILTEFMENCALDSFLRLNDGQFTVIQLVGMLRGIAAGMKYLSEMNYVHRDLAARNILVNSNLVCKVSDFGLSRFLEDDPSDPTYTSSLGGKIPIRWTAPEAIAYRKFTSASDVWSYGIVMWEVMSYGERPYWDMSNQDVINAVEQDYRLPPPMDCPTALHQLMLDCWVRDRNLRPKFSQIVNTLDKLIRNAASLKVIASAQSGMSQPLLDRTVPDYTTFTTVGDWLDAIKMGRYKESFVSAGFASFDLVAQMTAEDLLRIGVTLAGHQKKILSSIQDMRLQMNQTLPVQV
# [16] = target: Serine/threonine-protein kinase PAK 6 (Homo sapiens) (UniProt Q9NQU5); assay: Inhibition of recombinant human PAK6 (382 to end residues) at 10 uM using RRRLSFAEPG as substrate measured after 40 mins in presence of [gamma33P]ATP by scintillation counting method
# Serine/threonine-protein kinase PAK 6 (Homo sapiens), sequence (Q9NQU5 whole entry, looked up): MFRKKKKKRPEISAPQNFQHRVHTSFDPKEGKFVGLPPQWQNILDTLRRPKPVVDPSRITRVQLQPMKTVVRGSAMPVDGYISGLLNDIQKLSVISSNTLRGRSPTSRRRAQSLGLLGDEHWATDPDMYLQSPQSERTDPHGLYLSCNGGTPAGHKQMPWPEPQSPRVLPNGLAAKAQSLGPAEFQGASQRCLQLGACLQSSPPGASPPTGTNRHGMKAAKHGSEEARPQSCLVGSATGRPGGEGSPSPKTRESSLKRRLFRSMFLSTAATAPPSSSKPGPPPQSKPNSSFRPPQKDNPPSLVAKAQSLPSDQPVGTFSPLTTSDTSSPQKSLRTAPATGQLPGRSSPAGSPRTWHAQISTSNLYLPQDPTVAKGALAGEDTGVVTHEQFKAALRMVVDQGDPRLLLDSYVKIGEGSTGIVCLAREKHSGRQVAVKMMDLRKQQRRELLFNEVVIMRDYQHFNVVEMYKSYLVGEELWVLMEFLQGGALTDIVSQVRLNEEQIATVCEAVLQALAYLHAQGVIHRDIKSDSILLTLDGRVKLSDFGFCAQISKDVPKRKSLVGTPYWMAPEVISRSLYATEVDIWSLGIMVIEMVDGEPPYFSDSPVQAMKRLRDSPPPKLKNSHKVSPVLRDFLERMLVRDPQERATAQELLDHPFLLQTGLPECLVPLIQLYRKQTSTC
# [17] = target: Inhibitor of nuclear factor kappa-B kinase subunit beta (Homo sapiens) (UniProt O14920); assay: Inhibition of recombinant full-length human IKKbeta at 10 uM using peptide substrate measured after 40 mins in presence of [gamma33P]ATP by scintillation counting method
# [18] = target: Phosphatidylinositol 3-kinase C2 domain-containing subunit gamma (Homo sapiens) (UniProt O75747); assay: Inhibition of recombinant human PI3KC2gamma (468 to 1203 residues) at 10 uM using phosphatidylinositol as substrate measured after 40 mins by HTRF assay
# Homo sapiens [19] = species: Homo sapiens; assay: Inhibition of recombinant full-length human PKBalpha […] mutant at 10 uM using GRPRTSSFAEGKK as substrate measured after 40 mins in presence of [gamma33P]ATP by scintillation counting method
# Homo sapiens [20] = species: Homo sapiens; assay: Inhibition of recombinant full-length human PI3K p110delta/p85alpha N253S mutant at 10 uM using phosphatidylinositol-4, 5-bisphosphate as substrate measured after 40 mins by fluorescence assay
# [21] = tested on: Hepatocyte growth factor receptor (Homo sapiens), P08581 [Y1230C]; assay: Inhibition of recombinant human MET A1209G/V1290L/Y1248C mutant (974 to end residues) at 10 uM using KKKGQEEEYVFIE as substrate measured after 40 mins in presence of [gamma33P]ATP by scintillation counting method
# [22] = Clearance in human liver microsomes at 1 uM in presence of NADPH by LC-MS analysis; assay type: ADME, Microsome; conditions: read-out: CLH
# Method in brief: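 Compound at 1 μM with 0.5 mg/mL human liver microsomes and 1 mM NADPH; sampled at 0, 5, 15, 30 and 45 min, stopped with acetonitrile, then centrifuged.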
# [23] = target: Ephrin type-B receptor 1 (Homo sapiens) (UniProt P54762); assay: Inhibition of recombinant human EphB1 (564 to end residues) at 10 uM using KVEKIGEGTYGVVYK as substrate measured after 40 mins in presence of [gamma33P]ATP by scintillation counting method
# Ephrin type-B receptor 1 (Homo sapiens), sequence (P54762 whole entry): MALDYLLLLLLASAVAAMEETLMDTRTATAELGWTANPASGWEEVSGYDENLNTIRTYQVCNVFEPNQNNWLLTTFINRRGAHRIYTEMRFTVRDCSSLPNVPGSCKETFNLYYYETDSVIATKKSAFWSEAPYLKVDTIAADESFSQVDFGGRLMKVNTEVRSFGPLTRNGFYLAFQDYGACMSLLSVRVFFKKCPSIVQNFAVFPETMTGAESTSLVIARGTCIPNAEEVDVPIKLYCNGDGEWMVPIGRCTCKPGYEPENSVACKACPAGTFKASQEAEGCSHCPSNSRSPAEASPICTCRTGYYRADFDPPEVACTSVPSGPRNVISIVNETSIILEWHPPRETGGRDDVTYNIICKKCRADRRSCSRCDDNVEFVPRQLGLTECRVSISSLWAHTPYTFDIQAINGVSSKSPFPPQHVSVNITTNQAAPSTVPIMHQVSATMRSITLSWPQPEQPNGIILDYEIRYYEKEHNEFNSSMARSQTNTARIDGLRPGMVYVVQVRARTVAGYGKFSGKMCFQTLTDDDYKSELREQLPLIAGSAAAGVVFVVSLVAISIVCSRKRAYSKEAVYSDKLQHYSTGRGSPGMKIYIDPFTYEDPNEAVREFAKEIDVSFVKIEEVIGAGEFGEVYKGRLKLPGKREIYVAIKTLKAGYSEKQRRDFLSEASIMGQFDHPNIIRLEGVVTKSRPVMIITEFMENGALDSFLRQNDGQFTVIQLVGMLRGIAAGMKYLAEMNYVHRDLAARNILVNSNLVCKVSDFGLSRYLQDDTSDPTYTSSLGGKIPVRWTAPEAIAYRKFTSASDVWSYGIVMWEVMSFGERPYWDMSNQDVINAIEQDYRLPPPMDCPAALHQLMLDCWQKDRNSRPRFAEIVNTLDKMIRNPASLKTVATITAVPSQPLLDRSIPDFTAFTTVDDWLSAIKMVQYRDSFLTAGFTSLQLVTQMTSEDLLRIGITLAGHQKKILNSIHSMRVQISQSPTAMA
smiles,measurement,setting,value
CN1C[C@H](Nc2nc3cc[nH]c3c(=O)n2C)C[C@H](c2ccc3c(c2)OCCO3)C1,inhibition,Homo sapiens [1],inactive
same,inhibition,[2],inactive
same,inhibition,[3],inactive
same,inhibition,[4],inactive
same,inhibition,[5],inactive
same,Activity,[6],inactive
same,inhibition,[7],inactive
same,Activity,[8],inactive
same,inhibition,[9],inactive
same,inhibition,[10],inactive
same,inhibition,[11],inactive
same,inhibition,[12],inactive
same,inhibition,[13],inactive
same,inhibition,[14],inactive
same,inhibition,Mus musculus,inactive
same,inhibition,[15],inactive
same,inhibition,[16],inactive
same,inhibition,[17],inactive
same,inhibition,[18],inactive
same,inhibition,Homo sapiens [19],inactive
same,inhibition,Homo sapiens [20],inactive
same,inhibition,[21],inactive
same,CLint scaled at 1 µM,[22],45 mL/min/kg
same,inhibition,[23],inactive
